Source: PubChem BioAssay AID1296 (Columbia University Molecular Screening Center, 2008)
The whole screen tested about 130,000 compounds, of which about 1,000 (0.77%) were called active. About 1% were inconclusive and are not listed.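 How the source made its calls: active means activation at 2 µM above a set limit, confirmed on inspection of the cell images; inconclusive means above the set limit but not confirmed on image inspection; inactive means the rest.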 Only a selection was taken, and actives are over-represented in it overall.

Assay: insulin gene promoter stimulation in islet cells – imaging, TRM-6 cells, eGFP reporter, cell count, primary screen (AID 1296);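 on activation: share of cells whose green reporter signal exceeds an intensity cutoff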
Settings: at 2 µM; activation: stronger effect = higher value, plate-scaled: unstimulated 0, stimulated control 100; normalized cell count: measured here: cell count (toxicity)
Outline: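 Material: Human fetal islet-derived TRM-6 cells with tamoxifen-inducible insulin promoter–eGFP reporter | Medium: Low-glucose (5.5 mM) medium with tamoxifen | Probe or stimulus: Tamoxifen inducer, 0.75 µM, in seeding medium | Schedule: Tamoxifen pre-incubation 15 h overnight, then compound exposure 48 h at 37 °C | Detection: High-content imaging of fixed cells with Hoechst nuclear stain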

SMILES | activation | normalized cell count [%]
CCN(CCO)C(=S)Nc1cc(C(=O)OC)ccc1C(=O)OC | 3.45% (inactive) | 127
Cn1cc(/C=C/c2nc3ccccc3c(=O)n2-c2cccc([N+](=O)[O-])c2)c2ccccc21 | -9.09% (inactive) | 111
O=C(Nc1ccccc1N1CCCCC1)c1cccc(F)c1 | 5.71% (inactive) | 92.9
Cc1nnc(SCc2cccc(Cl)c2)n(N)c1=O | 508% (active) | 36.8
COc1ccc(-c2noc(CSc3ccc(C)cc3)n2)cc1 | 521% (active) | 77.9
CC1CC(C)CN(C(=O)CSc2ccsc2[N+](=O)[O-])C1 (stereo unspecified) | 0% (inactive) | 74.7
COc1ccc(S(=O)(=O)N2CCC(C(=O)N3CCc4ccccc4C3)CC2)cc1OC | 8.7% (inactive) | 157
COc1ccc(-c2nc3ccccc3n2CCC(C)C)cc1OC | -9.86% (inactive) | 74.4
Cc1cccc2cc(CN(Cc3cccs3)C(=S)NCc3ccco3)c(=O)[nH]c12 | -7.94% (inactive) | 94.8
Cc1ccc(/C=N/NC(=O)Cn2ccc(C(F)(F)F)n2)o1 | 8.33% (inactive) | 128
CCn1c(Cc2cccs2)nnc1SCC(=O)c1ccc(C)cc1 | 433% (active) | 93.9
N#C/C(=C/c1ccc(N2CCOCC2)o1)C(=O)N1CCOCC1 | 7.69% (inactive) | 59.4
CCCCc1nc(NCc2ccccc2)c(C#N)c2c1CCCC2 | -3.7% (inactive) | 115
CC(C)CCC(C)NC(=O)c1ccc2nccnc2c1 (stereo unspecified) | 6.67% (inactive) | 43.3
CSCCC(=O)N1CCCC(CNC(=O)c2ccccc2Cl)C1 (stereo unspecified) | 7.14% (inactive) | 83
Cc1[nH]c2ccccc2c1SCC(=O)Nc1nccs1 | 5.56% (inactive) | 140
O=C(CSc1ncnc2scc(-c3ccccc3)c12)NCc1ccc2c(c1)OCO2 | 0% (inactive) | 109
Cc1c(C(=O)N2CCOCC2)[nH]c2ccc(OCc3ccccc3)cc12 | 104% (active) | 126
CC(C)COP(=O)(c1ccc(N(C)C)cc1)C(Nc1ccccc1)c1cccnc1 (stereo unspecified) | 2.94% (inactive) | 145
COc1cc(/C=C2/C(=O)ON=C2C)ccc1OCc1cccc(F)c1 | 0% (inactive) | 98.9
COC(=O)c1ccccc1NC(=S)NC(=O)c1ccccc1F | 0% (inactive) | 112
Cc1nc(SCc2ccc(F)cc2)c([N+](=O)[O-])[nH]1 | 9.09% (inactive) | 97.3

SMILES | activation | normalized cell count [%]
CC(C)C(C)(C#N)NC(=O)CSc1nncn1-c1ccccc1 (stereo unspecified) | -7.14% (inactive) | 91.1
CN(c1ccc(OCC(=O)OCC(=O)Nc2cccc([N+](=O)[O-])c2)cc1)S(=O)(=O)c1ccc(F)cc1 | -8.57% (inactive) | 119
O=C(Nc1ccc(S(=O)(=O)N2CCc3ccccc3C2)cc1)c1ccccc1 | 407% (active) | 116
CC1CCCN(CCOCCOc2ccccc2-c2ccccc2)C1 (stereo unspecified) | 7.14% (inactive) | 133
O=C(NCc1ccco1)c1nn2cccnc2c1Cl | 0% (inactive) | 126
Cc1ccsc1C1C(C#N)=C(N)OC2=C1C(=O)CC(C)(C)C2 (stereo unspecified) | 0% (inactive) | 62.4
COc1ccc(C2CC(c3cccs3)Nc3nnnn32)cc1 (stereo unspecified) | -78.6% (inactive) | 120
CCCn1c(=S)[nH]c2ccc(C(F)(F)F)cc21 | 205% (active) | 78
O=C(c1ccccc1)c1ccc2nc(N3CCCCC3)c3nncn3c2c1 | 320% (active) | 70
CC(C)(C)NC(=O)CN(C(=O)c1ccc(Cl)nc1)c1cccc2ccccc12 | 108% (inactive) | 93
Cc1cc(=O)oc(C)c1C(=O)N1CCCCC1 | 5.26% (inactive) | 82.9
Cc1ccccc1C(OCCN(C)C)C1CCCCC1 (stereo unspecified) | -9.38% (inactive) | 72.9
Cc1ccc(O)c(-c2cc(C(=O)NCc3ccccc3)[nH]n2)c1 | -7.14% (inactive) | 81.6
COc1cccc(NC(=O)CN(C)C(C)C(=O)Nc2ccc(C#N)cc2)c1 (stereo unspecified) | 8.11% (inactive) | 96.1
Cc1nc2ccc(C(=O)N3CCSCC3)cc2s1 | 6.06% (inactive) | 60.2
CCOc1nnc(C)c2c(C)n(-c3cccc(Cl)c3)nc12 | 162% (active) | 134
CCCN1CC=C2C(C#N)=C(N)C(C#N)(C#N)C(c3cc(OC)ccc3OC)C2C1 (stereo unspecified) | 178% (active) | 123
Cc1ccc(N/N=C2\COC(C)(C)CC2=O)cc1 | 7.14% (inactive) | 67.8
CC1C/C(=N/NC(=O)c2cccs2)CC(C)(C)C1 (stereo unspecified) | 7.25% (inactive) | 112
CCOC(=O)c1[nH]c2ccc(OC)cc2c1NC(=O)N1CCOCC1 | 3.57% (inactive) | 45.3
Cc1ccc(-n2ncc3c(Nc4cccc(C(=O)O)c4)ncnc32)cc1 | 6.67% (inactive) | 45
O=C(Nc1cccc(Cl)c1)Nc1nnc(-c2ccccc2)o1 | 4.65% (inactive) | 60.8

SMILES | activation | normalized cell count [%]
Cc1nnc(SCC(=O)N2CCOCC2)[nH]c1=O | 0% (inactive) | 145
O=C(c1ccc(Cl)c([N+](=O)[O-])c1)N1CCN(c2ccccc2)CC1 | 4.35% (inactive) | 49.2
O=C(NCN1CCN(CCO)CC1)c1cnccn1 | 6.67% (inactive) | 83.1
CC(NC(=O)Nc1ccc2c(c1)OCO2)c1ccncc1 (stereo unspecified) | -5.26% (inactive) | 112
O=C(CN(c1cccc(Cl)c1)S(=O)(=O)c1ccccc1)NN=C1CCCC1 | -5.88% (inactive) | 82.1
CCN1/C(=C\c2ccc3ccccc3[n+]2CC)Sc2cc(C)ccc21 | 567% [fluoresces] (active) | 15.3
Cc1cccc(C(=O)N2CCCN(C(=O)c3cccc(C)c3)CC2)c1 | 3.23% (inactive) | 110
CCCC(=O)Nc1ccc(C(=O)NCCCn2ccnc2)cc1 | 456% (active) | 48.4
Cn1nc(-c2ccc(N3CCOCC3)c(NC(=O)c3ccccc3)c2)c2ccccc2c1=O | 0% (inactive) | 95.6
Cc1noc(C)c1CCC(=O)O | 5.56% (inactive) | 134
COCCCNCCOCCOc1ccc(Cl)cc1Br | 6.67% (inactive) | 166
COc1ccc(-c2noc(-c3ccc(C)cc3)n2)cc1 | 1.41% (inactive) | 143
COC(=O)Cc1c(O)ccn(Cc2cccc(C(F)(F)F)c2)c1=O | 2.86% (inactive) | 159
COc1ccc(C(=O)NC(=S)NNC(=O)CCc2ccccc2)cc1 | -3.57% (inactive) | 91.6
CC1=NNC(=O)C1CCC(=O)N/N=C\c1ccc(Cl)c(Cl)c1 (stereo unspecified) | 0% (inactive) | 124
C=CCc1cccc2cc(C(=O)OCC)c(=O)oc12 | 7.14% (inactive) | 70.6
Cn1cccc1-c1nc2ccccc2n1C | 300% (active) | 75.7
O=C(Nc1ccccc1)N1CCN(Cc2ccccc2)CC1 | 4.22% (inactive) | 57.8
CCCn1nnnc1NC(=O)COc1ccc(Cl)cc1C | 9.09% (inactive) | 95.5
COC(=O)CSc1nnc(-c2cccnc2)o1 | 5.13% (inactive) | 134
NC(=O)c1ccc(CN2CCC(Cc3ccccc3)CC2)cc1 | 347% (active) | 40.1
Nc1ccc(-n2nncc2-c2ccco2)cc1 | 406% (active) | 53.5

SMILES | activation | normalized cell count [%]
CCOC(=O)c1c(NC(=O)CSc2nnc(C)c(=O)[nH]2)sc2c1CCC2 | 8.33% (inactive) | 125
O=C(CSc1nc2ccc([N+](=O)[O-])cc2[nH]1)c1ccc(Cl)cc1 | -3.7% (inactive) | 85.9
Cc1ccc(S(=O)(=O)N(CC(=O)N2CCc3ccccc3C2)c2cccc(Cl)c2)cc1 | 5% (inactive) | 94.9
COc1ccc(CC(=O)Nc2ccc(-c3nnc(-c4ccccc4)o3)cc2)cc1 | 6.45% (inactive) | 115
Clc1ccc(-c2nnc(-c3ccccc3)nc2N2CCSCC2)cc1 | -5.41% (inactive) | 97.6
COC(=O)[C@H]1Cc2cnoc2C[C@]1(C)C(=O)O | 0% (inactive) | 176
CC1Cc2ccccc2N1C(=O)CSc1nc2ccccc2o1 (stereo unspecified) | 7.14% (inactive) | 87.7
COC(=O)Nc1sc2nc(C)cc(C)c2c1-n1cccc1 | -3.7% (inactive) | 74.8
CS(=O)(=O)N(CC(=O)Nc1ccc(Cl)c(Cl)c1)C1CCCCC1 | 5.71% (inactive) | 124
O=C(NNc1ncnc2c1cnn2-c1ccccc1)c1ccco1 | 500% (active) | 142
Cc1ccc(S(=O)(=O)NC(=O)COc2ccccc2C)cc1 | -81.2% (inactive) | 150
O=C1OC(NC(=O)c2ccccc2)C(N2CCOCC2)=C1Cl (stereo unspecified) | 162% (active) | 118
O=C(Nc1ccccc1)OCc1cn(-c2ccc(Cl)cc2)nn1 | 6.06% (inactive) | 118
CCC(C)(C(=O)NC1CCCCC1)N(C)C(=O)c1ccc2c(c1)OCO2 (stereo unspecified) | 8.57% (inactive) | 95.1
COc1ccc(C)cc1NC(=O)CSc1ccc(Cl)cc1 | -5.56% (inactive) | 93.7
CCN(CC(=O)Nc1ccc(Cl)c(S(=O)(=O)N(C)C)c1)Cc1nc2ccccc2c(=O)[nH]1 | 8.33% (inactive) | 83.9
Cc1nn2c3cc(N4CCOCC4)ccc3nc2c2ccccc12 | 63.5% (inactive) | 79.7
O=C(COc1ccc2c(C(F)(F)F)cc(=O)oc2c1)Nc1ccc2c(c1)OCCO2 | 2.7% (inactive) | 112
CCOC(=O)C(NC(=O)CC(C)C)(Nc1sc2c(c1C(N)=O)CCCC2)C(F)(F)F (stereo unspecified) | 450% (active) | 72.9
O=C(CN1C(=O)NC2(CCCCCC2)C1=O)NC1CC1 | 542% (active) | 78.5
O=C(NC1CCCC1)C(NS(=O)(=O)c1ccc(Br)s1)c1ccccc1 (stereo unspecified) | 107% (inactive) | 72.4
Cc1onc(C(=O)NN)c1C(=O)N1CCN(C(c2ccccc2)c2ccccc2)CC1 | -81.8% (inactive) | 29.3
